Measured values from ChEMBL document CHEMBL4609999, “Novel alkoxyamide-based histone deacetylase inhibitors reverse cisplatin resistance in chemoresistant cancer cells” (Bioorg Med Chem, 2020).
The source made the active and inactive calls. The calls are words filed in the database; no cut-off is given here.

Assays:
[1] = Potentiation of cisplatin-induced cytotoxicity against human Cal27CisR cells assessed as shift factor by measuring ratio of cisplatin IC50 to cisplatin IC50 in presence of compound at 0.8 uM incubated for 72 hrs followed by cisplatin addition and measured after 72 hrs by MTT assay; format: functional
In short: (§1)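 MTT shift assay. Cal27 cells received HDACi at 0.2, 0.4 or 1.4 µM; Cal27CisR cells received 0.8 or 6 µM. Cells were incubated 72 h with a cisplatin range. Shift factor = cisplatin IC50 alone / cisplatin IC50 with HDACi, significance by t-test (p<0.05). Pooled mean of ≥3 experiments, each in triplicate.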

Homo sapiens [2] = species: Homo sapiens; assay: Induction of apoptosis in human Cal27CisR cells assessed as increase in caspase 3/7 activation at 0.8 uM incubated for 24 hrs by Hoechst 33342 staining based fluorescence assay; format: functional, cell-based
Histone deacetylase [3] = assay: Inhibition of HDAC in human A2780 cells; format: cell-based
CAL-27 [4] = assay: Potentiation of cisplatin-induced cytotoxicity against human CAL27 cells assessed as shift factor by measuring ratio of cisplatin IC50 to cisplatin IC50 in presence of compound at 0.2 uM incubated for 72 hrs followed by cisplatin addition and measured after 72 hrs by MTT assay; format: functional; in short: as §1
CAL-27 [5] = assay: Cytotoxicity against human CAL27 cells assessed as reduction in cell viability by MTT assay; format: functional, cell-based
[6] = molecular target: T1, Class 1 histone deacetylase (Homo sapiens) (UniProt Q13547+O15379+Q92769+Q9BY41); assay: Inhibition of class 1 histone deacetylase in human CAL27 cells assessed as increase in H3 histone acetylation at 1.5 uM incubated for 24 hrs by immunoblot analysis; format: cell-based; details: CAL-27
In short: (§2)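 Cal27 and Cal27CisR cells incubated 24 h with vehicle or with inhibitor at 1.5, 3 or 5 µM. Western blot for α-tubulin, acetyl-α-tubulin and acetyl-histone H3.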

Histone deacetylase 8 = molecular target: T2, Histone deacetylase 8 (Homo sapiens, UniProt Q9BY41); assay: Inhibition of recombinant human HDAC8
T2 sequence (Q9BY41 whole entry): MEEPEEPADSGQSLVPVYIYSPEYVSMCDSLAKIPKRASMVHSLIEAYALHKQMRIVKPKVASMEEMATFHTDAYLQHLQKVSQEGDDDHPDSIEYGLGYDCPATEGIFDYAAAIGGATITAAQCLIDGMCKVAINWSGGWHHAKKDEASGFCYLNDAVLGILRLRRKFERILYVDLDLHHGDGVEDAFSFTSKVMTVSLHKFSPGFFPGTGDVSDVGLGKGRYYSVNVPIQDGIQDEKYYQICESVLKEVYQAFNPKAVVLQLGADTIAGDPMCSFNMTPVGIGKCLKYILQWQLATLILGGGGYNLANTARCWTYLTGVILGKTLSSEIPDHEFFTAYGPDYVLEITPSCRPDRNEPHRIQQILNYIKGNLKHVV

[7] = molecular target: T3, Protein deacetylase HDAC6 (Homo sapiens) (UniProt Q9UBN7); assay: Inhibition of HDAC6 in human Cal27CisR cells assessed as increase in acetylated alpha-tubulin at 1.5 uM incubated for 24 hrs by immunoblot analysis; format: cell-based; in short: as §2
T3 sequence (whole entry): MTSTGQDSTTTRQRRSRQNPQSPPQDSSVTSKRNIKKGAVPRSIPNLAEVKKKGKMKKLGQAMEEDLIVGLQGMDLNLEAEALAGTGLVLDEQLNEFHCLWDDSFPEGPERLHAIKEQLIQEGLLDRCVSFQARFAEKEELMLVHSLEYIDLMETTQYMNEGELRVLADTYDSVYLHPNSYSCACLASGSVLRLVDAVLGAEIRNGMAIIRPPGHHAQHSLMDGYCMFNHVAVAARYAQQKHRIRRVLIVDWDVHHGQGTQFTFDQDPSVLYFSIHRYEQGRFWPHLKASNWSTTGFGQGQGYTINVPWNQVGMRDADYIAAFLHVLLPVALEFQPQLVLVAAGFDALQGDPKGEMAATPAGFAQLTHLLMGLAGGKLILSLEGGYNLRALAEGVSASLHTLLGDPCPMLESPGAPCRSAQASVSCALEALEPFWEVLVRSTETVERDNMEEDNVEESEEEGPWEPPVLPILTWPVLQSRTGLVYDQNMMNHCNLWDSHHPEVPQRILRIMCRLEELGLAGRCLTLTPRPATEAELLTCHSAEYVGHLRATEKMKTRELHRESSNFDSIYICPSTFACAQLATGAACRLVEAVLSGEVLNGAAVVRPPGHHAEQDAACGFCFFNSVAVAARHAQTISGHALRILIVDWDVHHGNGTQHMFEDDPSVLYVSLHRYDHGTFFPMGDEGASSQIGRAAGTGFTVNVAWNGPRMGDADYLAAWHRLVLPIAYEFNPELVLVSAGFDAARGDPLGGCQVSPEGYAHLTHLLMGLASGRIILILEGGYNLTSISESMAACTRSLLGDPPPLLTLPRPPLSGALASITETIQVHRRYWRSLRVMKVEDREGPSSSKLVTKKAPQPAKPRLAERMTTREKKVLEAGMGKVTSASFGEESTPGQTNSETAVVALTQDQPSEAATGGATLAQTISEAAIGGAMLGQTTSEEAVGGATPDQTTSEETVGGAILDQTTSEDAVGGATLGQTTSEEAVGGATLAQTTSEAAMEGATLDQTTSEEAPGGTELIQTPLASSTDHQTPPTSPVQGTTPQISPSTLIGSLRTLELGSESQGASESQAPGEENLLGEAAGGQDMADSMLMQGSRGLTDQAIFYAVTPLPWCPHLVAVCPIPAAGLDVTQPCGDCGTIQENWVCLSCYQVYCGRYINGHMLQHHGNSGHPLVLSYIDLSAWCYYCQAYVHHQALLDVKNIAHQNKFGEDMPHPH

Histone deacetylase 2 = Histone deacetylase 2 (Homo sapiens, UniProt Q92769); assay: Inhibition of recombinant human HDAC2
[8] = molecular target: T4, Protein deacetylase HDAC6 (Homo sapiens, UniProt Q9UBN7); assay: Inhibition of recombinant human HDAC6
T4 sequence (Q9UBN7 whole entry): T3 sequence (whole entry)

[9] = molecular target: T3, Protein deacetylase HDAC6 (Homo sapiens); assay: Inhibition of HDAC6 in human CAL27 cells assessed as increase in acetylated alpha-tubulin at 1.5 uM incubated for 24 hrs by immunoblot analysis; format: cell-based; details: CAL-27; in short: as §2
Histone deacetylase 4 = Histone deacetylase 4 (Homo sapiens, UniProt P56524); assay: Inhibition of recombinant human HDAC4
A2780 = assay: Cytotoxicity against human A2780 cells assessed as reduction in cell viability by MTT assay; format: functional, cell-based
CAL-27 [10] = assay: Potentiation of cisplatin-induced apoptosis in human CAL27 cells assessed as increase in caspase 3/7 activation at 0.4 uM incubated for 24 hrs followed by cisplatin addition by Hoechst 33342 staining based fluorescence assay; format: functional, cell-based
In short: (§3)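 Cal27 cells pretreated with HDACi at 0.4, 0.8 or 2.8 µM, then 24 h more with 3 µM cisplatin. Cal27CisR cells pretreated at 0.8 or 8 µM, then 24 h with 25 µM cisplatin. 100 µM cisplatin as positive control. Active caspase 3/7 imaged by green fluorescence, nuclei counterstained with Hoechst 33342 (blue).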

CAL-27 [11] = assay: Induction of apoptosis in human CAL27 cells assessed as increase in caspase 3/7 activation at 0.4 uM incubated for 24 hrs by Hoechst 33342 staining based fluorescence assay; format: functional, cell-based
[12] = molecular target: T1, Class 1 histone deacetylase (Homo sapiens); assay: Inhibition of class 1 histone deacetylase in human Cal27CisR cells assessed as increase in H3 histone acetylation at 1.5 uM incubated for 24 hrs by immunoblot analysis; format: cell-based; in short: as §2
Histone deacetylase [13] = assay: Inhibition of HDAC in human Cal27 cells; format: cell-based; details: cal-27
Homo sapiens [14] = species: Homo sapiens; assay: Potentiation of cisplatin-induced apoptosis in human Cal27CisR cells assessed as increase in caspase 3/7 activation at 0.8 uM incubated for 24 hrs followed by cisplatin addition by Hoechst 33342 staining based fluorescence assay; format: functional, cell-based; in short: as §3
[15] = molecular target: T3, Protein deacetylase HDAC6 (Homo sapiens); assay: Inhibition of HDAC6 in human Cal27CisR cells assessed as increase in acetylated alpha-tubulin at 5 uM incubated for 24 hrs by immunoblot analysis; format: cell-based; in short: as §2
[16] = molecular target: T3, Protein deacetylase HDAC6 (Homo sapiens); assay: Inhibition of HDAC6 in human CAL27 cells assessed as increase in acetylated alpha-tubulin at 5 uM incubated for 24 hrs by immunoblot analysis; format: cell-based; details: CAL-27; in short: as §2
[17] = molecular target: T1, Class 1 histone deacetylase (Homo sapiens); assay: Inhibition of class 1 histone deacetylase in human CAL27 cells assessed as increase in H3 histone acetylation at 5 uM incubated for 24 hrs by immunoblot analysis; format: cell-based; details: CAL-27; in short: as §2
CAL-27 [18] = assay: Potentiation of cisplatin-induced apoptosis in human CAL27 cells assessed as increase in caspase 3/7 activation at 2.8 uM incubated for 24 hrs followed by cisplatin addition by Hoechst 33342 staining based fluorescence assay; format: functional, cell-based; in short: as §3
CAL-27 [19] = assay: Induction of apoptosis in human CAL27 cells assessed as increase in caspase 3/7 activation at 2.8 uM incubated for 24 hrs by Hoechst 33342 staining based fluorescence assay; format: functional, cell-based
CAL-27 [20] = assay: Potentiation of cisplatin-induced cytotoxicity against human CAL27 cells assessed as shift factor by measuring ratio of cisplatin IC50 to cisplatin IC50 in presence of compound at 1.4 uM incubated for 72 hrs followed by cisplatin addition and measured after 72 hrs by MTT assay; format: functional; in short: as §1
[21] = molecular target: T1, Class 1 histone deacetylase (Homo sapiens); assay: Inhibition of class 1 histone deacetylase in human Cal27CisR cells assessed as increase in H3 histone acetylation at 5 uM incubated for 24 hrs by immunoblot analysis; format: cell-based; in short: as §2
Homo sapiens [22] = species: Homo sapiens; assay: Potentiation of cisplatin-induced apoptosis in human Cal27CisR cells assessed as increase in caspase 3/7 activation at 8 uM incubated for 24 hrs followed by cisplatin addition by Hoechst 33342 staining based fluorescence assay; format: functional, cell-based; in short: as §3
Homo sapiens [23] = species: Homo sapiens; assay: Induction of apoptosis in human Cal27CisR cells assessed as increase in caspase 3/7 activation at 8 uM incubated for 24 hrs by Hoechst 33342 staining based fluorescence assay; format: functional, cell-based
[24] = Potentiation of cisplatin-induced cytotoxicity against human Cal27CisR cells assessed as shift factor by measuring ratio of cisplatin IC50 to cisplatin IC50 in presence of compound at 6 uM incubated for 72 hrs followed by cisplatin addition and measured after 72 hrs by MTT assay; format: functional; in short: as §1
CAL-27 [25] = assay: Potentiation of cisplatin-induced apoptosis in human CAL27 cells assessed as increase in caspase 3/7 activation at 0.8 uM incubated for 24 hrs followed by cisplatin addition by Hoechst 33342 staining based fluorescence assay; format: functional, cell-based; in short: as §3
CAL-27 [26] = assay: Potentiation of cisplatin-induced cytotoxicity against human CAL27 cells assessed as shift factor by measuring ratio of cisplatin IC50 to cisplatin IC50 in presence of compound at 0.4 uM incubated for 72 hrs followed by cisplatin addition and measured after 72 hrs by MTT assay; format: functional; in short: as §1
CAL-27 [27] = assay: Induction of apoptosis in human CAL27 cells assessed as increase in caspase 3/7 activation at 0.8 uM incubated for 24 hrs by Hoechst 33342 staining based fluorescence assay; format: functional, cell-based

Histone deacetylase 4, sequence (P56524 whole entry): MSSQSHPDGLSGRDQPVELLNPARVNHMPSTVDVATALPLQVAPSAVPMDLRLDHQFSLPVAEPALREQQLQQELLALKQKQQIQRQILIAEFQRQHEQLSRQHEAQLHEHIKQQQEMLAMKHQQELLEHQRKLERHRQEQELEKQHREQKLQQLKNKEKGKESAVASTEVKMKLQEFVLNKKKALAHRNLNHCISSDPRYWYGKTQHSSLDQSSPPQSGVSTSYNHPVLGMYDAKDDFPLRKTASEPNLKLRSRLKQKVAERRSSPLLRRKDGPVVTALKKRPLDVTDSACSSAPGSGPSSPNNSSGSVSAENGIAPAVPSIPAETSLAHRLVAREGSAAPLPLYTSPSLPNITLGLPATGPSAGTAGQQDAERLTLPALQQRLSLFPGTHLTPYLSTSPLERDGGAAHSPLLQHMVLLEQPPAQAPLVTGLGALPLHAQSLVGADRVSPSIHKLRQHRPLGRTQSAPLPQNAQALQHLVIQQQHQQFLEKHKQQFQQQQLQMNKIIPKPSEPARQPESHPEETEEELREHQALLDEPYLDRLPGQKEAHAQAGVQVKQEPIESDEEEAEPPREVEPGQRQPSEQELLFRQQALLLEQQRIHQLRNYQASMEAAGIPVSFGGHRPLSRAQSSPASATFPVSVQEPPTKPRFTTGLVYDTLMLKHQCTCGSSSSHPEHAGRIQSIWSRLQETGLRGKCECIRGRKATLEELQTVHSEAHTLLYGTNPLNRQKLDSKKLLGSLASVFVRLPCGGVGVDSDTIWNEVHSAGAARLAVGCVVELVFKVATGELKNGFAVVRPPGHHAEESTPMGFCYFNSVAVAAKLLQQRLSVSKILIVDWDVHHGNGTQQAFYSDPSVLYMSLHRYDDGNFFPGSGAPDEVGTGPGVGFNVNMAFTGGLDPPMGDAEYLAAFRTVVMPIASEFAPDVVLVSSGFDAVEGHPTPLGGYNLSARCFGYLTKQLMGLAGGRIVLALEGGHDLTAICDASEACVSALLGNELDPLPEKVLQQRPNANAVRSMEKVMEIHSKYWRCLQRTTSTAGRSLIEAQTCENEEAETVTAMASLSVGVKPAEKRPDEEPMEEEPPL
Histone deacetylase 2, sequence (Q92769 whole entry): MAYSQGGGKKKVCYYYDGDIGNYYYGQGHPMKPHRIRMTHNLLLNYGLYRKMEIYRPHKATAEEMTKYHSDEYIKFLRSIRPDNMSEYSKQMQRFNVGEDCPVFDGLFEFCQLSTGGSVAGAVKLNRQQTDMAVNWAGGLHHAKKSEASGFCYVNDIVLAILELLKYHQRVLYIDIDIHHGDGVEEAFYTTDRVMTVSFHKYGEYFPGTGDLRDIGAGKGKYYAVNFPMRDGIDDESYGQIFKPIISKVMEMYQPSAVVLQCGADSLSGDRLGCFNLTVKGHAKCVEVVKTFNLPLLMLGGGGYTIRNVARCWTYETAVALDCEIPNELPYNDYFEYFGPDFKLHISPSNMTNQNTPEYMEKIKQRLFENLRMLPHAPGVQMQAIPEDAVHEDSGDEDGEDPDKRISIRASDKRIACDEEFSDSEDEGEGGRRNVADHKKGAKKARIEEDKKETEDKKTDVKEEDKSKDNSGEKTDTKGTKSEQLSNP

SMILES	IC50 (Histone deacetylase [3]) [µM]	IC50 (CAL-27 [5]) [µM]	Ki (Histone deacetylase 8) [µM]	Ki (Histone deacetylase 2) [µM]	Ki [8] [µM]	Ki (Histone deacetylase 4) [µM]	IC50 (A2780) [µM]	IC50 (Histone deacetylase [13]) [µM]	other results
COc1cc(OC)cc(C(=O)NOCCCCCC(=O)NO)c1	0.83	0.72	5.69	0.06	0.03	49.2	0.89	0.45	PF [1]: 12.8; Activity (Homo sapiens [2]): Active; PF (CAL-27 [4]): 3.79; inhibition [6]: Active; inhibition [7]: Active; inhibition [9]: Active; Activity (CAL-27 [10]): Active; Activity (CAL-27 [11]): Active; inhibition [12]: Active; Activity (Homo sapiens [14]): Active
O=C(CCCCCONC(=O)c1c(Cl)cncc1Cl)NO	14.5	28.1	18.9	1.36	0.35	> 100	68.4	12.7	
CC(C)(C)c1cc(C(=O)NOCCCCCC(=O)NO)cc(C(C)(C)C)c1	0.93	1	28.1	1.57	2.15	> 100	1.55	1.3	
COc1cc(C(=O)NOCCCCCC(=O)NO)cc(OC)c1OC	1.18	3.07	6.4	0.09	0.06	93.1	13.8	1.48	inhibition [15]: Active; inhibition [16]: Active; inhibition [17]: Active; Activity (CAL-27 [18]): Active; Activity (CAL-27 [19]): Active; PF (CAL-27 [20]): 1.95; inhibition [21]: Active; Activity (Homo sapiens [22]): Active; Activity (Homo sapiens [23]): Active; PF [24]: 7.73
O=C(CCCCCONC(=O)c1cc(C(F)(F)F)cc(C(F)(F)F)c1)NO	11	15.8	4.9	0.55	0.56	83.7	30.5	10.56	
Cc1cc(C)cc(C(=O)NOCCCCC(=O)NO)c1	4.24	8.67	22.3	0.37	0.42	> 100	9.34	3.36	
O=C(CCCCCONC(=O)c1cc(I)cc(I)c1I)NO	7.2	45	10	1.33	0.33	> 100	64	9.4	
O=C(CCCCCONC(=O)c1cc(F)cc(F)c1)NO	3.79	7.98	14.7	0.58	0.1	> 100	13.7	3.77	
Cc1cc(C)cc(C(=O)NOCCCCCC(=O)NO)c1	0.17	0.76	4.81	0.08	0.05	> 100	0.97	0.55	PF [1]: 8.36; Activity (CAL-27 [25]): Active; Activity (Homo sapiens [2]): Active; inhibition [6]: Active; inhibition [7]: Active; inhibition [9]: Active; inhibition [12]: Active; PF (CAL-27 [26]): 3; Activity (CAL-27 [27]): Active; Activity (Homo sapiens [14]): Active
O=C(CCCCCONC(=O)c1cc(Br)cc(Br)c1)NO	1.65	3.63	4.44	0.21	0.12	31.8	10.2	1.8	
